# Target: T1, Caspase-3 (Homo sapiens, UniProt P42574)
# T1 sequence (P42574 whole entry): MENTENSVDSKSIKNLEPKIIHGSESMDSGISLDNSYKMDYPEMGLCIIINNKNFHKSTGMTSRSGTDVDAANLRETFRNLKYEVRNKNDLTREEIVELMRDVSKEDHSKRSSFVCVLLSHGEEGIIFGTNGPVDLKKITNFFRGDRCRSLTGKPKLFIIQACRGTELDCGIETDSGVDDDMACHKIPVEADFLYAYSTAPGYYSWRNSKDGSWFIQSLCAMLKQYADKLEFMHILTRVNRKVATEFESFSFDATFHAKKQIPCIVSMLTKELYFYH
# Assay: Inhibition of staurosporine induced activation of caspase 3 activation in human Hela cells assessed as hydrolysis of Z-DEVD-R110 substrate by microplate fluorescence assay
# Type: cell-based
# Procedure, shortened: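 HeLa cells were seeded at 1-2×10^4 per well and left to adhere overnight at 37°C in 5% CO2. […] A homogeneous caspase-3/7 kit with cell-permeable Z-DEVD-R110 was then used, reading fluorescence at ex 485/em 535 nm. EC50 was taken from dose-response curves, as mean ± SD of ≥3 independent experiments.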
row,SMILES,EC50
1,O=C1C(=O)N(Cc2cn(CCF)nn2)c2ccc(S(=O)(=O)N3CCC[C@H]3COc3ccc(F)cc3F)cc21,680 nM
2,CN1C(=O)C(=O)c2cc(S(=O)(=O)N3CCC[C@H]3COc3ccccc3)ccc21,7670 nM
3,O=C1C(=O)N(Cc2ccccc2)c2ccc(S(=O)(=O)N3CCC[C@H]3COc3cccnc3)cc21,650 nM
4,O=C1C(=O)N(Cc2ccc(OCCF)cc2)c2ccc(S(=O)(=O)N3CCC[C@H]3COc3ccccc3)cc21,4500 nM
5,CN1C(=O)C(=O)c2cc(S(=O)(=O)N3CCC[C@H]3COc3cccnc3)ccc21,1800 nM
6,O=C1C(=O)N(Cc2ccc(OCCOCCOCCF)cc2)c2ccc(S(=O)(=O)N3CCC[C@H]3COc3ccccc3)cc21,1300 nM
7,O=C1Nc2ccc(S(=O)(=O)N3CCC[C@H]3COc3cccnc3)cc2C1=O,1830 nM
8,O=C1C(=O)N(Cc2ccccc2)c2ccc(S(=O)(=O)N3CC[C@H]3COc3ccccc3)cc21,2800 nM

# Target: T1, Caspase-3
# Assay: Inhibition of human caspase 3 by fluorometric assay
# Procedure, shortened: (§1)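 Recombinant caspases were tested in a standard fluorometric enzyme assay. IC50 is reported as mean ± SD of at least three independent assays.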
row,SMILES,IC50
1,N#CC(C#N)=C1C(=O)N(Cc2ccc(OCCF)cc2)c2ccc(S(=O)(=O)N3CCC[C@H]3COc3ccccc3)cc21,18.3 nM
2,N#CC(C#N)=C1C(=O)N(Cc2ccc(OCCOCCF)cc2)c2ccc(S(=O)(=O)N3CCC[C@H]3COc3ccccc3)cc21,23.3 nM
3,N#CC(C#N)=C1C(=O)N(Cc2ccc(OCCF)cc2)c2ccc(S(=O)(=O)N3CC[C@H]3COc3ccccc3)cc21,22.4 nM
4,O=C1C(=O)N(Cc2ccc(OCCOCCOCCF)cc2)c2ccc(S(=O)(=O)N3CC[C@H]3COc3ccccc3)cc21,26.9 nM
5,COc1ccc(CN2C(=O)C(=C(C#N)C#N)c3cc(S(=O)(=O)N4CC[C@H]4COc4cccnc4)ccc32)cc1,6 nM
6,N#CC(C#N)=C1C(=O)N(Cc2ccc(OCCOCCF)cc2)c2ccc(S(=O)(=O)N3CC[C@H]3COc3ccccc3)cc21,24.4 nM
7,O=C1C(=O)N(Cc2cn(CCF)nn2)c2ccc(S(=O)(=O)N3CCC[C@H]3COc3ccc(F)cc3F)cc21,10.8 nM
8,O=C1C(=O)N(Cc2ccc(OCCOCCOCCF)cc2)c2ccc(S(=O)(=O)N3CCC[C@H]3COc3ccccc3)cc21,13.7 nM
9,N#CC(C#N)=C1C(=O)N(Cc2ccc(OCCF)cc2)c2ccc(S(=O)(=O)N3CCC[C@H]3COc3cccnc3)cc21,7.5 nM
10,N#CC(C#N)=C1C(=O)N(Cc2ccc(OCCF)cc2)c2ccc(S(=O)(=O)N3CC[C@H]3COc3cccnc3)cc21,7.1 nM

# Target: T2, Caspase-1 (Homo sapiens, UniProt P29466)
# T2 sequence (P29466 whole entry): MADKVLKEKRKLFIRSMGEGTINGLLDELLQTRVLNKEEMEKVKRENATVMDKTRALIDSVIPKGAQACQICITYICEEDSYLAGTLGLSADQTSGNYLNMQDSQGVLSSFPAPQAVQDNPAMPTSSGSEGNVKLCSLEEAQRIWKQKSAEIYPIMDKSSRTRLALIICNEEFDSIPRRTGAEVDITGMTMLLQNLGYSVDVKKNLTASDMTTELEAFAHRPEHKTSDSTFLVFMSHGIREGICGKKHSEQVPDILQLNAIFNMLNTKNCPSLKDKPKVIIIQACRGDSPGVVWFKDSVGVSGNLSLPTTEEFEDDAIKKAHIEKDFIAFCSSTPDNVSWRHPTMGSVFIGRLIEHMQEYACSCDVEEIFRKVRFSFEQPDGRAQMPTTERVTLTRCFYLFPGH
# Assay: Inhibition of caspase 1 by fluorometric assay
# Procedure, shortened: as §1
row,SMILES,IC50
1,N#CC(C#N)=C1C(=O)N(Cc2ccc(OCCF)cc2)c2ccc(S(=O)(=O)N3CCC[C@H]3COc3ccccc3)cc21,> 10000 nM
2,N#CC(C#N)=C1C(=O)N(Cc2ccc(OCCOCCF)cc2)c2ccc(S(=O)(=O)N3CCC[C@H]3COc3ccccc3)cc21,> 10000 nM
3,N#CC(C#N)=C1C(=O)N(Cc2ccc(OCCF)cc2)c2ccc(S(=O)(=O)N3CC[C@H]3COc3ccccc3)cc21,4780 nM
4,O=C1C(=O)N(Cc2ccc(OCCOCCOCCF)cc2)c2ccc(S(=O)(=O)N3CC[C@H]3COc3ccccc3)cc21,> 25000 nM
5,COc1ccc(CN2C(=O)C(=C(C#N)C#N)c3cc(S(=O)(=O)N4CC[C@H]4COc4cccnc4)ccc32)cc1,> 36000 nM
6,N#CC(C#N)=C1C(=O)N(Cc2ccc(OCCOCCF)cc2)c2ccc(S(=O)(=O)N3CC[C@H]3COc3ccccc3)cc21,5730 nM
7,O=C1C(=O)N(Cc2cn(CCF)nn2)c2ccc(S(=O)(=O)N3CCC[C@H]3COc3ccc(F)cc3F)cc21,> 20000 nM
8,O=C1C(=O)N(Cc2ccc(OCCOCCOCCF)cc2)c2ccc(S(=O)(=O)N3CCC[C@H]3COc3ccccc3)cc21,> 50000 nM
9,N#CC(C#N)=C1C(=O)N(Cc2ccc(OCCF)cc2)c2ccc(S(=O)(=O)N3CCC[C@H]3COc3cccnc3)cc21,3500 nM
10,N#CC(C#N)=C1C(=O)N(Cc2ccc(OCCF)cc2)c2ccc(S(=O)(=O)N3CC[C@H]3COc3cccnc3)cc21,2900 nM

# Target: T3, Caspase-6 (Homo sapiens, UniProt P55212)
# T3 sequence (P55212 whole entry): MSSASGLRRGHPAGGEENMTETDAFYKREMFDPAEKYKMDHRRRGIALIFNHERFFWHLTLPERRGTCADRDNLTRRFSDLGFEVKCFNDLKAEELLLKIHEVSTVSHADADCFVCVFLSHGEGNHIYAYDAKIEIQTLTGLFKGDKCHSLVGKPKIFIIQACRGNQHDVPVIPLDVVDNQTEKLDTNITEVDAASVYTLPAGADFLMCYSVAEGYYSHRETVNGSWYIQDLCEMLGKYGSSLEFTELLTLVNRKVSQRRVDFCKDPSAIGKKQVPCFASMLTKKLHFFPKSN
# Assay: Inhibition of caspase 6 by fluorometric assay
# Procedure, shortened: as §1
row,SMILES,IC50
1,N#CC(C#N)=C1C(=O)N(Cc2ccc(OCCF)cc2)c2ccc(S(=O)(=O)N3CCC[C@H]3COc3ccccc3)cc21,927 nM
2,N#CC(C#N)=C1C(=O)N(Cc2ccc(OCCOCCF)cc2)c2ccc(S(=O)(=O)N3CCC[C@H]3COc3ccccc3)cc21,1160 nM
3,N#CC(C#N)=C1C(=O)N(Cc2ccc(OCCF)cc2)c2ccc(S(=O)(=O)N3CC[C@H]3COc3ccccc3)cc21,747 nM
4,O=C1C(=O)N(Cc2ccc(OCCOCCOCCF)cc2)c2ccc(S(=O)(=O)N3CC[C@H]3COc3ccccc3)cc21,2990 nM
5,COc1ccc(CN2C(=O)C(=C(C#N)C#N)c3cc(S(=O)(=O)N4CC[C@H]4COc4cccnc4)ccc32)cc1,450 nM
6,N#CC(C#N)=C1C(=O)N(Cc2ccc(OCCOCCF)cc2)c2ccc(S(=O)(=O)N3CC[C@H]3COc3ccccc3)cc21,1010 nM
7,O=C1C(=O)N(Cc2cn(CCF)nn2)c2ccc(S(=O)(=O)N3CCC[C@H]3COc3ccc(F)cc3F)cc21,4430 nM
8,O=C1C(=O)N(Cc2ccc(OCCOCCOCCF)cc2)c2ccc(S(=O)(=O)N3CCC[C@H]3COc3ccccc3)cc21,7670 nM
9,N#CC(C#N)=C1C(=O)N(Cc2ccc(OCCF)cc2)c2ccc(S(=O)(=O)N3CCC[C@H]3COc3cccnc3)cc21,770 nM
10,N#CC(C#N)=C1C(=O)N(Cc2ccc(OCCF)cc2)c2ccc(S(=O)(=O)N3CC[C@H]3COc3cccnc3)cc21,509 nM

# Target: T4, Caspase-7 (Homo sapiens, UniProt P55210)
# T4 sequence (P55210 whole entry): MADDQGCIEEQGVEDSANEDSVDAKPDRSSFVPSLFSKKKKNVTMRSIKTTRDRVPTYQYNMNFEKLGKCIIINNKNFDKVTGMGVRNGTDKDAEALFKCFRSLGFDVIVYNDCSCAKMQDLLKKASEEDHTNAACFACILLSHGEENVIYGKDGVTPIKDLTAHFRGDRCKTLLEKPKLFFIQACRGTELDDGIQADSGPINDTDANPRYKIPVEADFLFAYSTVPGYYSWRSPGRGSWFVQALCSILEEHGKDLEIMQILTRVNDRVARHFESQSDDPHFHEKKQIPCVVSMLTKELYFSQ
# Assay: Inhibition of caspase 7 by fluorometric assay
row,SMILES,IC50
1,N#CC(C#N)=C1C(=O)N(Cc2ccc(OCCF)cc2)c2ccc(S(=O)(=O)N3CCC[C@H]3COc3ccccc3)cc21,96.3 nM
2,N#CC(C#N)=C1C(=O)N(Cc2ccc(OCCOCCF)cc2)c2ccc(S(=O)(=O)N3CCC[C@H]3COc3ccccc3)cc21,70 nM
3,N#CC(C#N)=C1C(=O)N(Cc2ccc(OCCF)cc2)c2ccc(S(=O)(=O)N3CC[C@H]3COc3ccccc3)cc21,292 nM
4,O=C1C(=O)N(Cc2ccc(OCCOCCOCCF)cc2)c2ccc(S(=O)(=O)N3CC[C@H]3COc3ccccc3)cc21,19.2 nM
5,COc1ccc(CN2C(=O)C(=C(C#N)C#N)c3cc(S(=O)(=O)N4CC[C@H]4COc4cccnc4)ccc32)cc1,50 nM
6,N#CC(C#N)=C1C(=O)N(Cc2ccc(OCCOCCF)cc2)c2ccc(S(=O)(=O)N3CC[C@H]3COc3ccccc3)cc21,68.3 nM
7,O=C1C(=O)N(Cc2cn(CCF)nn2)c2ccc(S(=O)(=O)N3CCC[C@H]3COc3ccc(F)cc3F)cc21,11.6 nM
8,O=C1C(=O)N(Cc2ccc(OCCOCCOCCF)cc2)c2ccc(S(=O)(=O)N3CCC[C@H]3COc3ccccc3)cc21,17.6 nM
9,N#CC(C#N)=C1C(=O)N(Cc2ccc(OCCF)cc2)c2ccc(S(=O)(=O)N3CCC[C@H]3COc3cccnc3)cc21,26.5 nM
10,N#CC(C#N)=C1C(=O)N(Cc2ccc(OCCF)cc2)c2ccc(S(=O)(=O)N3CC[C@H]3COc3cccnc3)cc21,45 nM

# Target: Caspase-8 (Homo sapiens, UniProt Q14790)
# Sequence (Q14790 217-374 limits assumed): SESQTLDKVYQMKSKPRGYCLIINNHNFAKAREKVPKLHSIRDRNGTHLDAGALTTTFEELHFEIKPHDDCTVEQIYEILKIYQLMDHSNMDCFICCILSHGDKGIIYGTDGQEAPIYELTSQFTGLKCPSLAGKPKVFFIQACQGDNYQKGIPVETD
# Sequence (Q14790 385-479 limits assumed): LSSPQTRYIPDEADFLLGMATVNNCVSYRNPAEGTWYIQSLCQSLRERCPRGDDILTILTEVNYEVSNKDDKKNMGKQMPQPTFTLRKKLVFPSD
# Assay: Inhibition of caspase 8 by fluorometric assay
# Procedure, shortened: as §1
row,SMILES,IC50
1,N#CC(C#N)=C1C(=O)N(Cc2ccc(OCCF)cc2)c2ccc(S(=O)(=O)N3CCC[C@H]3COc3ccccc3)cc21,> 50000 nM
2,N#CC(C#N)=C1C(=O)N(Cc2ccc(OCCOCCF)cc2)c2ccc(S(=O)(=O)N3CCC[C@H]3COc3ccccc3)cc21,> 50000 nM
3,N#CC(C#N)=C1C(=O)N(Cc2ccc(OCCF)cc2)c2ccc(S(=O)(=O)N3CC[C@H]3COc3ccccc3)cc21,> 25000 nM
4,O=C1C(=O)N(Cc2ccc(OCCOCCOCCF)cc2)c2ccc(S(=O)(=O)N3CC[C@H]3COc3ccccc3)cc21,> 50000 nM
5,COc1ccc(CN2C(=O)C(=C(C#N)C#N)c3cc(S(=O)(=O)N4CC[C@H]4COc4cccnc4)ccc32)cc1,> 50000 nM
6,N#CC(C#N)=C1C(=O)N(Cc2ccc(OCCOCCF)cc2)c2ccc(S(=O)(=O)N3CC[C@H]3COc3ccccc3)cc21,> 50000 nM
7,O=C1C(=O)N(Cc2cn(CCF)nn2)c2ccc(S(=O)(=O)N3CCC[C@H]3COc3ccc(F)cc3F)cc21,> 50000 nM
8,O=C1C(=O)N(Cc2ccc(OCCOCCOCCF)cc2)c2ccc(S(=O)(=O)N3CCC[C@H]3COc3ccccc3)cc21,> 50000 nM
9,N#CC(C#N)=C1C(=O)N(Cc2ccc(OCCF)cc2)c2ccc(S(=O)(=O)N3CCC[C@H]3COc3cccnc3)cc21,> 50000 nM
10,N#CC(C#N)=C1C(=O)N(Cc2ccc(OCCF)cc2)c2ccc(S(=O)(=O)N3CC[C@H]3COc3cccnc3)cc21,> 50000 nM
